Measurements from ChEMBL document CHEMBL4152234, “Aminobenzothiazole derivatives stabilize the thermolabile p53 cancer mutant Y220C and show anticancer activity in p53-Y220C cell lines” (Eur J Med Chem, 2018).
Calls of active or inactive are those of the source. The rule behind the calls is not given here.

Columns and labels:
[1] = system: Cellular tumor antigen p53 (Homo sapiens), P04637 [Y220C]; assay: Activation of p53 Y220C mutant in human NUGC3 cells assessed as change in XRCC5 mRNA level at 60 uM after 18 hrs by RT-PCR method relative to control; assay type: cell-based
Summary of the method: (§1)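 p53 signalling qPCR array covering 84 p53 pathway genes. Cells were exposed for 18 h, and compound and control wells both held 0.5% DMSO. Total RNA was extracted and purified. Fold-changes were calculated by the ΔΔCt method against the untreated sample, with β2-microglobulin (B2M) as the housekeeping gene. Each cell line was run in two independent biological replicates.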

[2] = target: T1, Cellular tumor antigen p53 (Homo sapiens, UniProt P04637); assay: Activation of p53 in human NUGC4 cells assessed as change in CCNH mRNA level at 60 uM after 18 hrs by RT-PCR method relative to control; assay type: cell-based; conditions: read-out: FC
Summary of the method: (§2)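 p53 signaling qPCR array of 84 p53-pathway genes. Cells were treated in 6-well plates for 18 h with 0.5% DMSO in compound and control samples. Total RNA was extracted and fold-changes were obtained by the ΔΔCt method against untreated control, with β2-microglobulin (B2M) as housekeeping gene. Two independent biological replicates per cell line.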

Huh-7 = assay: Upregulation of BAX mRNA level in p53 Y220C mutant knockout human HuH7 cells at 30 uM after 18 hrs by RT-PCR method; assay type: functional, cell-based
[3] = target: T1, Cellular tumor antigen p53; assay: Activation of p53 in human NUGC4 cells assessed as change in CDKN1A mRNA level at 60 uM after 18 hrs by RT-PCR method relative to control; assay type: cell-based; conditions: read-out: FC; summary of the method: as §2
[4] = target: T1, Cellular tumor antigen p53; assay: Activation of p53 in human NUGC4 cells assessed as change in BCL2 mRNA level at 60 uM after 18 hrs by RT-PCR method relative to control; assay type: cell-based; conditions: read-out: FC; summary of the method: as §1
[5] = target: T1, Cellular tumor antigen p53; assay: Activation of p53 in human NUGC4 cells assessed as change in CHEK1 mRNA level at 60 uM after 18 hrs by RT-PCR method relative to control; assay type: cell-based; conditions: read-out: FC; summary of the method: as §2
[6] = system: Cellular tumor antigen p53 (Homo sapiens), P04637 [Y220C]; assay: Activation of p53 Y220C mutant in human NUGC3 cells assessed as change in HDAC1 mRNA level at 60 uM after 18 hrs by RT-PCR method relative to control; assay type: cell-based
Summary of the method: (§3)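 p53 signalling qPCR array covering 84 genes. Cells were exposed for 18 h, with 0.5% DMSO in both compound and control samples. Total RNA was extracted and purified. Fold-changes were calculated by ΔΔCt using β2-microglobulin (B2M) as the housekeeping gene. Two independent biological replicates were run per cell line.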

[7] = system: Cellular tumor antigen p53 (Homo sapiens), P04637 [Y220C]; assay: Activation of p53 Y220C mutant in human NUGC3 cells assessed as change in BIRC5 mRNA level at 60 uM after 18 hrs by RT-PCR method relative to control; assay type: cell-based; summary of the method: as §3
[8] = system: Cellular tumor antigen p53 (Homo sapiens), P04637 [Y220C]; assay: Activation of p53 Y220C mutant in human NUGC3 cells assessed as change in CCNG1 mRNA level at 60 uM after 18 hrs by RT-PCR method relative to control; assay type: cell-based; summary of the method: as §3
[9] = system: Cellular tumor antigen p53 (Homo sapiens), P04637 [Y220C]; assay: Activation of p53 Y220C mutant in human NUGC3 cells assessed as change in PCNA mRNA level at 60 uM after 18 hrs by RT-PCR method relative to control; assay type: cell-based; summary of the method: as §1
[10] = target: T1, Cellular tumor antigen p53; assay: Activation of p53 in human NUGC4 cells assessed as change in ATR mRNA level at 60 uM after 18 hrs by RT-PCR method relative to control; assay type: cell-based; conditions: read-out: FC; summary of the method: as §1
[11] = target: T1, Cellular tumor antigen p53; assay: Activation of p53 in human NUGC4 cells assessed as change in TP73 mRNA level at 60 uM after 18 hrs by RT-PCR method relative to control; assay type: cell-based; conditions: read-out: FC
[12] = system: Cellular tumor antigen p53 (Homo sapiens), P04637 [Y220C]; assay: Activation of p53 Y220C mutant in human NUGC3 cells assessed as change in MDM4 mRNA level at 60 uM after 18 hrs by RT-PCR method relative to control; assay type: cell-based; summary of the method: as §1
[13] = target: T1, Cellular tumor antigen p53; assay: Activation of p53 in human NUGC4 cells assessed as change in PTTG1 mRNA level at 60 uM after 18 hrs by RT-PCR method relative to control; assay type: cell-based; conditions: read-out: FC
[14] = system: Cellular tumor antigen p53 (Homo sapiens), P04637 [Y220C]; assay: Activation of p53 Y220C mutant in human NUGC3 cells assessed as change in TRAF2 mRNA level at 60 uM after 18 hrs by RT-PCR method relative to control; assay type: cell-based; summary of the method: as §1
[15] = system: Cellular tumor antigen p53 (Homo sapiens), P04637 [Y220C]; assay: Activation of p53 Y220C mutant in human NUGC3 cells assessed as change in BID mRNA level at 60 uM after 18 hrs by RT-PCR method relative to control; assay type: cell-based; summary of the method: as §3
[16] = target: T1, Cellular tumor antigen p53; assay: Activation of p53 in human NUGC4 cells assessed as change in TNF mRNA level at 60 uM after 18 hrs by RT-PCR method relative to control; assay type: cell-based; conditions: read-out: FC
[17] = system: Cellular tumor antigen p53 (Homo sapiens), P04637 [Y220C]; assay: Activation of p53 Y220C mutant in human NUGC3 cells assessed as change in RELA mRNA level at 60 uM after 18 hrs by RT-PCR method relative to control; assay type: cell-based; summary of the method: as §1
[18] = system: Cellular tumor antigen p53 (Homo sapiens), P04637 [Y220C]; assay: Activation of p53 Y220C mutant in human NUGC3 cells assessed as change in CHEK1 mRNA level at 60 uM after 18 hrs by RT-PCR method relative to control; assay type: cell-based; summary of the method: as §3
[19] = target: T1, Cellular tumor antigen p53; assay: Activation of p53 in human NUGC4 cells assessed as change in MCL1 mRNA level at 60 uM after 18 hrs by RT-PCR method relative to control; assay type: cell-based; conditions: read-out: FC; summary of the method: as §2
[20] = system: Cellular tumor antigen p53 (Homo sapiens), P04637 [Y220C]; assay: Activation of p53 Y220C mutant in human NUGC3 cells assessed as change in JUN mRNA level at 60 uM after 18 hrs by RT-PCR method relative to control; assay type: cell-based; summary of the method: as §1
[21] = system: Cellular tumor antigen p53 (Homo sapiens), P04637 [Y220C]; assay: Activation of p53 Y220C mutant in human NUGC3 cells assessed as change in EI24 mRNA level at 60 uM after 18 hrs by RT-PCR method relative to control; assay type: cell-based; summary of the method: as §3
[22] = system: Cellular tumor antigen p53 (Homo sapiens), P04637 [Y220C]; assay: Activation of p53 Y220C mutant in human NUGC3 cells assessed as change in PTEN mRNA level at 60 uM after 18 hrs by RT-PCR method relative to control; assay type: cell-based; summary of the method: as §1
[23] = system: Cellular tumor antigen p53 (Homo sapiens), P04637 [Y220C]; assay: Activation of p53 Y220C mutant in human NUGC3 cells assessed as change in TADA3 mRNA level at 60 uM after 18 hrs by RT-PCR method relative to control; assay type: cell-based; summary of the method: as §1
[24] = system: Cellular tumor antigen p53 (Homo sapiens), P04637 [Y220C]; assay: Activation of p53 Y220C mutant in human HuH7 cells assessed as increase in MDM2 mRNA level at 30 uM after 18 hrs by RT-PCR method; assay type: cell-based
Summary of the method: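 Real-time PCR. Cells were treated for 18 h, with 0.5% DMSO in both compound and control samples. Relative mRNA levels were quantified by the ΔΔCt method as fold-change against the untreated sample. Each sample was measured in triplicate, and data are given as mean ± SEM with an unpaired t-test.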

SW1088 = assay: Antiproliferative activity against human SW1088 cells harboring p53 R273C mutant assessed as cell viability at <40 uM after 72 hrs by CellTiter-Glo assay relative to control
[25] = target: T1, Cellular tumor antigen p53; assay: Activation of p53 in human NUGC4 cells assessed as change in APAF1 mRNA level at 60 uM after 18 hrs by RT-PCR method relative to control; assay type: cell-based; conditions: read-out: FC; summary of the method: as §1
[26] = target: T1, Cellular tumor antigen p53; assay: Activation of p53 in human NUGC4 cells assessed as change in BAX mRNA level at 60 uM after 18 hrs by RT-PCR method relative to control; assay type: cell-based; conditions: read-out: FC; summary of the method: as §1

## CCNC(=O)c1c(O)c(I)c(-n2cccc2)c2sc(N(CC)CC)nc12
[1]
  fold change (FC): 1.4
[2]
  fold induction at 60 µM: 0.9
Huh-7
  Activity: inactive
[3]
  fold induction at 60 µM: 1.3
[4]
  fold induction at 60 µM: 1.2
[5]
  fold induction at 60 µM: 0.7
[6]
  fold change (FC): 0.6
[7]
  fold change (FC): 0.6
[8]
  fold change (FC): 1.2
[9]
  fold change (FC): 0.8
[10]
  fold induction at 60 µM: 0.9
[11]
  fold induction at 60 µM: 0.4
[12]
  fold change (FC): 1.3
[13]
  fold induction at 60 µM: 0.9
[14]
  fold change (FC): 1.4
[15]
  fold change (FC): 1.2
[16]
  fold induction at 60 µM: 1.1
[17]
  fold change (FC): 1.1
[18]
  fold change (FC): 1.2
[19]
  fold induction at 60 µM: 0.8
[20]
  fold change (FC): 0.9
[21]
  fold change (FC): 0.8
[22]
  fold change (FC): 1.1
[23]
  fold change (FC): 0.8
[24]
  Activity: Active
SW1088
  Activity: >80%
[25]
  fold induction at 60 µM: 1
[26]
  fold induction at 60 µM: 0.8
